Measured values published in ChEMBL document CHEMBL1240347, “MK-7009, a potent and selective inhibitor of hepatitis C virus NS3/4A protease” (Antimicrob Agents Chemother, 2010).

What was measured:
[1] = Inhibition of Hepatitis C virus genotype 2b NS3/4A protease activity; design: species or system Hepatitis C virus subtype 2b
Summary of the method: (§1)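 Recombinant NS3/4A protease was expressed in and purified from E. coli. Inhibition was measured by a time-resolved, internally quenched fluorescence assay at low enzyme concentration. Kis were reported.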

Hepatitis C virus [2] = assay: Antiviral activity against Hepatitis C virus genotype 1b infected in […] cell by cell-based HCV replicon assay in presence of 10% fetal bovine serum; assay type: functional, organism-based, Hepacivirus hominis
Summary of the method: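 Stable genotype 1b (con1) replicon cell line HB1, assayed in medium with 10% fetal bovine serum.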

[3] = Inhibition of Hepatitis C virus genotype 1a NS3/4A protease activity; design: species or system Hepatitis C virus subtype 1a; summary of the method: as §1
[4] = Cytotoxicity against […] cells; assay type: cell-based; conditions: HB1
Hepatitis C virus [5] = assay: Inhibition of Hepatitis C virus genotype 1b NS3/4A protease activity; design: species or system Hepatitis C virus subtype 1b; summary of the method: as §1
Hepatitis C virus [6] = assay: Antiviral activity against Hepatitis C virus genotype 1b infected in […] cell by cell-based HCV replicon assay in presence of 50% normal human serum; assay type: functional, organism-based, Hepacivirus hominis
Summary of the method: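 Stable genotype 1b (con1) replicon cell line HB1, assayed in the presence of 50% normal human serum.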

[7] = Inhibition of Hepatitis C virus genotype 2a NS3/4A protease activity; design: species or system Hepatitis C virus subtype 2a; summary of the method: as §1
Hepatitis C virus [8] = assay: Antiviral activity against Hepatitis C virus genotype 2a infected in […] cell by cell-based HCV replicon assay in presence of 10% fetal bovine serum; assay type: functional, organism-based, Hepacivirus hominis
Serine protease 1 = Serine protease 1 (Homo sapiens, UniProt P07477); assay: Inhibition of human Trypsin activity
Serine protease 1, sequence (P07477 whole entry): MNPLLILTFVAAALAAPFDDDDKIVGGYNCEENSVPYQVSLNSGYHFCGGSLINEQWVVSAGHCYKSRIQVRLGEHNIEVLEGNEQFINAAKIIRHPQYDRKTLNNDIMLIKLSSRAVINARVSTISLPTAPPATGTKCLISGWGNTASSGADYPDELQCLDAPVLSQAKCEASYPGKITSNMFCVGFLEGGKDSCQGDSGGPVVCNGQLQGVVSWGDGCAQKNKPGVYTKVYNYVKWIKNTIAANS

[9] = target: Chymotrypsin-like elastase family member 1 (Homo sapiens, UniProt Q9UNI1); assay: Inhibition of human Pancreatic elastase 1
Chymotrypsin-like elastase family member 1, sequence (Q9UNI1 whole entry): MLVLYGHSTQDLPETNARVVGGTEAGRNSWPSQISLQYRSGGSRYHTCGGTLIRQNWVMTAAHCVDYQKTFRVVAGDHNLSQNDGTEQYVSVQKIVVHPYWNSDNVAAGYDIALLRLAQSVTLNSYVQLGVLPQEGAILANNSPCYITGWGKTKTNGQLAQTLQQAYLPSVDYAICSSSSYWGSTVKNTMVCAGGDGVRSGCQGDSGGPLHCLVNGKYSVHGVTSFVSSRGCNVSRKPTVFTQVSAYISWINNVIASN

Cathepsin S = Cathepsin S (Homo sapiens, UniProt P25774); assay: Inhibition of human Cathepsin S
Cathepsin S, sequence (P25774 whole entry): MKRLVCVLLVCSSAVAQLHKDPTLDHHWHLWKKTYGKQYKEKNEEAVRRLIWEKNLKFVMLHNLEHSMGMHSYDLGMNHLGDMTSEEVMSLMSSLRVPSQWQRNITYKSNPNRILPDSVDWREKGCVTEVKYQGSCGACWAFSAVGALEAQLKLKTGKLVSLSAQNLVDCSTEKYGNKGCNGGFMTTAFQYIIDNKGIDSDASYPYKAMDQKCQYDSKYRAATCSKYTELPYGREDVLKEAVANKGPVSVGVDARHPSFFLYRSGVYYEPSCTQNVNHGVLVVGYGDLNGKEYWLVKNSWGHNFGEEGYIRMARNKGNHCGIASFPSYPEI

Cathepsin B = Cathepsin B (Homo sapiens, UniProt P07858); assay: Inhibition of human Cathepsin B
Cathepsin F = target: T1, Cathepsin F (Homo sapiens, UniProt Q9UBX1); assay: Inhibition of human Cathepsin F
T1 sequence (Q9UBX1 whole entry): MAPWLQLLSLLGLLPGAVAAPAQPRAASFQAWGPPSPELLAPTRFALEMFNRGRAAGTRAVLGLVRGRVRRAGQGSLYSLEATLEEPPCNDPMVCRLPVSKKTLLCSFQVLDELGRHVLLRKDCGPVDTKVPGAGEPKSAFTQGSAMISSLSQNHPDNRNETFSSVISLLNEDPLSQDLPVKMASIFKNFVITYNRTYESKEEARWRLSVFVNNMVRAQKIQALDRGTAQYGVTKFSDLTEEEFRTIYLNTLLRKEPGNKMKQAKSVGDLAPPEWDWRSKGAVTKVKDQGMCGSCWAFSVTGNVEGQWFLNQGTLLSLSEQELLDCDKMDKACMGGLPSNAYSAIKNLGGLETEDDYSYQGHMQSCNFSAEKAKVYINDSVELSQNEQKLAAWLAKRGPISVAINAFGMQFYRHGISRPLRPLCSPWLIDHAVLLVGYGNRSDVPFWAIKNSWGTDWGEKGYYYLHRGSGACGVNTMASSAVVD

Neutrophil elastase = target: T2, Neutrophil elastase (Homo sapiens, UniProt P08246); assay: Inhibition of human Neutrophil elastase 2
T2 sequence (P08246 whole entry): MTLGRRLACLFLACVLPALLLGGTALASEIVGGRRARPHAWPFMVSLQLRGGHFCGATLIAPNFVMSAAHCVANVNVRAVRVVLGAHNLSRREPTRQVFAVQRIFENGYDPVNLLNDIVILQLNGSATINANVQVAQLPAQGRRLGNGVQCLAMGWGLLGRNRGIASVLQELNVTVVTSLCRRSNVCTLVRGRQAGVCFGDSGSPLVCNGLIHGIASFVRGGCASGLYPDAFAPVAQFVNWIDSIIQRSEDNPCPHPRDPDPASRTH

Cathepsin K = target: T3, Cathepsin K (Homo sapiens, UniProt P43235); assay: Inhibition of human Cathepsin K
T3 sequence (P43235 whole entry): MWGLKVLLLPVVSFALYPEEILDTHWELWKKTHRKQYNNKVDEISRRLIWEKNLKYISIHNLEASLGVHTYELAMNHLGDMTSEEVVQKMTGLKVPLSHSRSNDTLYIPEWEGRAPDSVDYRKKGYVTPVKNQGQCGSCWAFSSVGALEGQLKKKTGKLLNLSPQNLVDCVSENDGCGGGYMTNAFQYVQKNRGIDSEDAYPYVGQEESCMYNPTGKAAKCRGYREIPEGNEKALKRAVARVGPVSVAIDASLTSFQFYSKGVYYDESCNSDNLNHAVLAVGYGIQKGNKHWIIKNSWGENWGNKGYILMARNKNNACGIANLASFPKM

Cathepsin L2 = target: T4, Cathepsin L2 (Homo sapiens, UniProt O60911); assay: Inhibition of human Cathepsin V
T4 sequence (O60911 whole entry): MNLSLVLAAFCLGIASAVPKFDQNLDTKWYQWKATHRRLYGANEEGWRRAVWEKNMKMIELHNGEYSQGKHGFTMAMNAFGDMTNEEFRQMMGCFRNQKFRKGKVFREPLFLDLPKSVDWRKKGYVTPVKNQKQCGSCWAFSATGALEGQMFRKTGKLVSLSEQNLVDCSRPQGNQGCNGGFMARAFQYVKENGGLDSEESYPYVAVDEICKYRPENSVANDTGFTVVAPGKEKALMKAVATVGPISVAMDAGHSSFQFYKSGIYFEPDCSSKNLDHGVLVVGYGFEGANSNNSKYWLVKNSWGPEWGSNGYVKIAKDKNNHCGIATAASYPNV

Chymase = target: T5, Chymase (Homo sapiens, UniProt P23946); assay: Inhibition of human Chymase
T5 sequence (P23946 whole entry): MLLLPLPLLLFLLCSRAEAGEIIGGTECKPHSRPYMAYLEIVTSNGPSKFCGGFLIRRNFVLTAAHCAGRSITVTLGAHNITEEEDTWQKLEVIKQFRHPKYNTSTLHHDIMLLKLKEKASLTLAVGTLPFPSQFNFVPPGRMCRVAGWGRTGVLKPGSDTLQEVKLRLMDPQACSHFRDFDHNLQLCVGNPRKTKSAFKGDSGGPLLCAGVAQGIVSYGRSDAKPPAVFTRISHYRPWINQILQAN

[10] = Inhibition of human Chymotrypsin
Procathepsin L = Procathepsin L (Homo sapiens, UniProt P07711); assay: Inhibition of human Cathepsin L
Procathepsin L, sequence (P07711 whole entry): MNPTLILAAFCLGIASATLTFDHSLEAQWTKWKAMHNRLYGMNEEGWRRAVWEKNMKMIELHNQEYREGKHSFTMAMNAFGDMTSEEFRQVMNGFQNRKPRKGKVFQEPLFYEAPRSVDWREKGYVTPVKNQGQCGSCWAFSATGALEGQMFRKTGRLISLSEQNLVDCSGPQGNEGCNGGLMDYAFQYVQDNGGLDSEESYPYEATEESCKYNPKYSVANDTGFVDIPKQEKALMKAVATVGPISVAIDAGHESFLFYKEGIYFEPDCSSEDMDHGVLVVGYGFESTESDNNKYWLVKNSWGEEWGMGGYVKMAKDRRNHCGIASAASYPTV

| Compound | Ki [1] | EC50 (Hepatitis C virus [2]) | Ki [3] | EC50 [4] | Ki (Hepatitis C virus [5]) | EC50 (Hepatitis C virus [6]) | Ki [7] | EC50 (Hepatitis C virus [8]) | IC50 (Serine protease 1) | IC50 [9] | IC50 (Cathepsin S) | IC50 (Cathepsin B) | IC50 (Cathepsin F) | IC50 (Neutrophil elastase) | IC50 (Cathepsin K) | IC50 (Cathepsin L2) | IC50 (Chymase) | IC50 [10] | IC50 (Procathepsin L) |
| --- | --- | --- | --- | --- | --- | --- | --- | --- | --- | --- | --- | --- | --- | --- | --- | --- | --- | --- | --- |
| COc1ccc2c(O[C@@H]3C[C@H]4C(=O)N[C@]5(C(=O)O)C[C@H]5/C=C\CCCCC[C@H](NC(=O)OC5CCCC5)C(=O)N4C3)cc(-c3csc(NC(C)C)n3)nc2c1 [CILUPREVIR] | 61 nM | 3 nM | 0.81 nM | 50000 nM | 0.3 nM | 17 nM | 7 nM | 27 nM | – | – | – | – | – | – | – | – | – | – | – |
| CCC[C@H](NC(=O)[C@@H]1[C@H]2CCC[C@H]2CN1C(=O)[C@@H](NC(=O)[C@@H](NC(=O)c1cnccn1)C1CCCCC1)C(C)(C)C)C(=O)C(=O)NC1CC1 [TELAPREVIR] | 42 nM | 1100 nM | 130 nM | > 50000 nM | 93 nM | 8600 nM | 54 nM | 390 nM | > 10000 nM | 30 nM | 300 nM | 4400 nM | > 10000 nM | 8000 nM | 630 nM | 1350 nM | 26 nM | 3000 nM | 3500 nM |
| CC(C)(C)NC(=O)N[C@H](C(=O)N1C[C@H]2[C@@H]([C@H]1C(=O)NC(CC1CCC1)C(=O)C(N)=O)C2(C)C)C(C)(C)C (some centres undefined) [BOCEPREVIR] | 21 nM | 480 nM | 21 nM | > 50000 nM | 28 nM | 1180 nM | 25 nM | 170 nM | – | > 10000 nM | 120 nM | > 3300 nM | 1100 nM | > 10000 nM | 40 nM | 75 nM | 32 nM | – | 760 nM |
